Measurements collected from several papers.
Target: Mitogen-activated protein kinase kinase kinase 7 (MAP3K7, Homo sapiens, UniProt O43318)

SMILES | read-out | mode | technique | tested at | quantity | result
CS(=O)(=O)N1CCCC(NC(=O)[C@H](CCC2CCCCC2)NC(=O)c2ccc(CNc3ncnc4c3nnn4-c3ccccc3)cc2)C1 (stereo partly drawn) | cell-free assay | – | competition with immobilised ligand | 0.1 µM | remaining binding | 100%
COc1cc(/C=C/C(=O)CC(=O)/C=C/c2ccc(O)c(OC)c2)ccc1O | enzyme activity | inhibitor | – | 1 µM | activity vs control | 102%
Cc1cc(-n2nc(Cc3cc(F)cc(C(F)(F)F)c3)nc2C)ccc1C(N)=O | cell-free assay | – | competition with immobilised ligand | 1 µM | remaining binding | 100%
C=CC(=O)Nc1cc(Nc2nccc(Nc3cc(Cl)c(F)cc3C(C)(C)O)n2)c(OC)cc1N1CC[C@@H](N(C)C)C1 | enzyme activity | inhibitor | – | 1 µM | inhibition | 21%
Cc1ccc(Nc2nccc(N(C)c3ccc4c(C)n(C)nc4c3)n2)cc1S(N)(=O)=O | enzyme activity | inhibitor | – | 10 µM | inhibition | -4%
CC1=C(C#N)C(c2ccc3c(c2)c(NC(=O)c2ccccc2C)nn3C)C(C#N)=C(C)N1 | cell-free assay | – | competition with immobilised ligand | 1 µM | remaining binding | 74%
CCCCNc1ncc2c(-c3ccc(F)cc3)nn(C[C@H]3CC[C@H](N)CC3)c2n1 | target engagement in cells | inhibitor | chemoproteomics | 20 mM | inhibition | 16%
CC(C)c1ccc(NC(=O)c2cccs2)c(-c2nc3ccccc3[nH]c2=O)c1 | enzyme activity | inhibitor | – | 1 µM | activity vs control | 106%
CN1CC(Oc2cnc(C#N)cc2-c2ccn3nc(NC(=O)C4CC4)cc3c2)C1 | enzyme activity | inhibitor | – | 1 µM | inhibition | 8%
COc1cc2ncnc(Nc3ccc(F)c(Cl)c3)c2cc1OCCCN1CCOCC1 | cell-free assay | – | – | 0.5 µM | remaining signal | 91.3%
O=C(NC[C@@H]1[C@H]2CN(C(=O)OCc3cc(C(F)(F)F)cc(C(F)(F)F)c3)C[C@@H]12)c1ccc2[nH]nnc2c1 | cell-free assay | – | competition with immobilised ligand | 1 µM | remaining binding | 94%
CNC(=O)c1cc(Oc2ccc(NC(=O)Nc3ccc(Cl)c(C(F)(F)F)c3)cc2)ccn1 | cell-free assay | – | – | 0.5 µM | remaining signal | 101%
FC(F)(F)Oc1cccc(-c2cnc3ccc(-c4ccncc4)nn23)c1 | enzyme activity | inhibitor | radiometric | 5 µM | activity vs control | 58%
O=C1Nc2ccc(Cl)cc2C1=Cc1cc(Cl)c(O)c(Cl)c1 | cell-free assay | – | – | 0.5 µM | remaining signal | 86.8%
FC(F)c1nc2ccccc2n1-c1nc(N2CCOCC2)nc(N2CCOCC2)n1 | enzyme activity | inhibitor | – | 10 µM | remaining activity | 97%
O=C(Nc1cnn(-c2csc(C(=O)NC3COC3)c2)c1)Nc1c(F)cccc1Cl | enzyme activity | inhibitor | – | 5 µM | remaining activity | 109%
CC(C)(O)[C@H]1CC[C@H](Nc2ccc3ncc(-c4cccc(C(F)(F)F)c4)n3n2)CC1 | enzyme activity | inhibitor | – | 1 µM | remaining activity | 107%
CO[C@@H](C)c1c(Nc2ccc([C@H](N(C)C(=O)C3CCS(=O)(=O)CC3)C(F)(F)F)cc2)cnc2cc(Cl)nn12 | cell-free assay | – | competition with immobilised ligand | 1 µM | remaining binding | 89%
Nc1ncnc2occ(-c3ccc(NC(=O)Nc4cc(C(F)(F)F)ccc4F)cc3)c12 | cell-free assay | inhibitor | – | 20 µM | remaining signal | 3.7%
Cc1cnc(NC2CCOCC2)nc1-n1cnc(C(=O)NC(CN)c2cc(F)cc(Cl)c2)c1 (stereo not drawn) | enzyme activity | inhibitor | radiometric | 1 µM | remaining activity | 98%
CCCOc1ccc(OC)c(F)c1C(=O)c1ccc(C(=O)N[C@@H]2CNC[C@H]2NC(=O)c2ccc3[nH]ncc3c2)cc1 | enzyme activity | inhibitor | – | 10 µM | remaining activity | 106%
C[C@@]1(Cc2ccc(C#N)cc2)C(=O)N(c2cc(Cl)cc(Cl)c2)c2ncc(C(=O)NC3(c4nc(C5CCC5)no4)CC3)n21 | cell-free assay | – | competition with immobilised ligand | 1 µM | remaining binding | 96%
Cn1c(=O)n(-c2ccc(C(C)(C)C#N)cc2)c2c3cc(-c4cnc5ccccc5c4)ccc3ncc21 | enzyme activity | inhibitor | – | 10 µM | remaining activity | 67%
Cc1cc(C)c(-n2ccn3nc(-c4cccnc4)cc23)cc1NC(=O)c1cc(C#N)cc(S(F)(F)(F)(F)F)c1 | cell-free assay | – | competition with immobilised ligand | 0.1 µM | remaining binding | 66.2%
COc1cc(Nc2cnc(C#N)c(O[C@H](C)CN(C)C)n2)ncc1-c1cnn(C)c1 | enzyme activity | inhibitor | radiometric | 1 µM | remaining activity | 97%
CN(c1ccnc(CNc2nc(Nc3ccc4c(c3)CC(=O)N4)ncc2C(F)(F)F)n1)S(C)(=O)=O | cell-free assay | – | competition with immobilised ligand | 1 µM | remaining binding | 48%
CCN(CC)CCNC(=O)c1c(C)[nH]c(/C=C2\C(=O)Nc3ccc(F)cc32)c1C | enzyme activity | inhibitor | – | 0.3 µM | inhibition | 52%
